Source: PubChem BioAssay (several laboratories)
SUMO HTRF inh – inhibitors of in vitro SUMOylation cascade, primary screen, biochemical, HTRF, uHTS. inhibition, % at 35 µM. HTRF SUMOylation assay, SAE1/SAE2 + UBC9. SUMO-conjugating enzyme UBC9 (Homo sapiens), P63279. AID 2006, 2009. 290,000 tested, 0.36% active; in the data active = inhibition above about 50%, passing the limit was not always enough
Target sequence (P63279 whole entry, looked up): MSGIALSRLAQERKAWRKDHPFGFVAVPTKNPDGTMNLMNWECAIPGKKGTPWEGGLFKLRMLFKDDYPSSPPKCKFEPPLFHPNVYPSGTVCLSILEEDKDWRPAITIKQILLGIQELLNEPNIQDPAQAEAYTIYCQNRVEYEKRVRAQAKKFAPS
eIF4E 4G PPI – eIF4E–eIF4G protein interaction inhibitors, primary screen, biochemical, uHTS, TR-FRET, eIF4GI fragment. Eukaryotic translation initiation factor 4E (Mus musculus) + Eukaryotic translation …. TR-FRET eIF4E-eIF4GI(517-606) binding, 2 h. inhibition, % at 21.7 µM. 220,000 tested, 0.37% active;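 also: 0% = full FRET control wells and 100% = background wells lacking eIF4GI fragment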
TbMetRS inhib – T. brucei MetRS inhibitors, primary screen, biochemical, luminescence. inhibition, % at 11.9 µM. methionyl-tRNA synthetase (Trypanosoma brucei brucei). 360,000 tested, 0.4% active. purified T. brucei MetRS, ATP depletion, Kinase-Glo luminescence;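 active = inhibition above a per-plate cutoff of the control wells' mean inhibition plus 3 SD, cut at about 5.5% in these data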;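 also: 0% = DMSO wells median and 100% = median of wells with control inhibitor compound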
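technique = Kinase-Glo luminescence, ATP depletion format | system = purified MetRS (methionyl-tRNA synthetase) enzyme from Trypanosoma brucei | timing = 15 min preincubation, 2 h reaction, all 25 °C | evaluation = percent inhibition versus plate control medians | dosing = single dose, 11.9 µM final nominal, 0.9% final DMSO | also added = substrates ATP, L-methionine and bulk Escherichia coli tRNA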
p97 ATPase inh – inhibitors of human p97 ATPase, primary screen, biochemical. inhibition, % at 8 µM. AID 1481, 2009. Transitional endoplasmic reticulum ATPase (Homo sapiens), P55072. 220,000 tested, 0.42% active. recombinant p97 ATPase, Kinase-Glo ATP luminescence, 3 h; in the data active = inhibition above about 15%;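 also: 0% = DMSO vehicle and 100% = wells lacking enzyme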
NCF1 inh – p47phox/p22phox peptide binding inhibitors, primary screen, biochemical, uHTS, NADPH oxidase regulatory subunit; inhibition, % at 24.7 µM; 220,000 tested, 0.53% active; Neutrophil cytosol factor 1 (Homo sapiens), P14598; fluorescence polarization, 2 h;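 also: 0% = p47phox with labelled peptide and 100% = labelled peptide alone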
Target sequence (P14598 whole entry, looked up): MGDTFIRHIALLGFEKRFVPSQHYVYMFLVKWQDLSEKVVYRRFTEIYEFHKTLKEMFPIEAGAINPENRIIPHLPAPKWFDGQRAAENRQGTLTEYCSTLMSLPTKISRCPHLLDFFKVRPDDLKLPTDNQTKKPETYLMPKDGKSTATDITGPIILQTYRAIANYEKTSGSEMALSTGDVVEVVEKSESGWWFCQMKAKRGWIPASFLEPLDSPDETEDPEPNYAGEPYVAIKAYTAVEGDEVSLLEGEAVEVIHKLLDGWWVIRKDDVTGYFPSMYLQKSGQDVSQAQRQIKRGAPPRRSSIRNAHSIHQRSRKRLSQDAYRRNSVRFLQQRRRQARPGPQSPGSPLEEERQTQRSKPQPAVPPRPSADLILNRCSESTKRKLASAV
14-3-3 Bad inh – inhibitors of 14-3-3 zeta/Bad binding, primary screen, biochemical, TR-FRET, bovine 14-3-3 zeta; 14-3-3 protein zeta/delta (Bos taurus), P63103; 220,000 tested, 0.71% active; TR-FRET 14-3-3zeta/Dy647-pBad peptide displacement, 1 h; inhibition, % at 21.7 µM;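 active = inhibition above about 70%, limit read from the data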;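 also: 0% = full 14-3-3 plus peptide FRET controls and 100% = background without 14-3-3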
p97 confirm – p97 ATPase inhibitors, retest, confirmation, biochemical. shares compounds with p97 ATPase inh. recombinant p97 ATPase, Kinase-Glo ATP luminescence. inhibition, % at 8 µM. 760 tested, 44% active;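 active = percent inhibition of p97 ATPase above a set limit, the primary screen's mean plus 3 SD, cut at about 15% in these data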;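 also: 0% = DMSO wells and 100% = wells lacking p97 protein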
* marks the source's active call; other numbers are inactive results; ? = inconclusive; . = not tested or not shown; [ ] = remark or other dose. Compounds with a hit are over-represented: about 1.6% of the library has one in this group of screens.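 The calls were made as follows, unless noted: active = inhibition above about 30% (limit read from the data); inactive = the rest.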

SMILES	SUMO HTRF inh	eIF4E 4G PPI	TbMetRS inhib	p97 ATPase inh	NCF1 inh	14-3-3 Bad inh	others
C#CC1(NC(=O)NCCCC)CCCCC1	2	-6	0	2	57*	-5
COc1cc(/C=C2\COC/C(=C\c3ccc(O)c(OC)c3)C2=O)ccc1O	-5	3	0	15*	-26	-3	p97 confirm=14
COc1cccc(NC(=S)N/N=C2/CCCCc3ccccc32)c1	-47	-3	-1	3	-8	-3
COc1cc(OC)cc(C(=O)N2CCN(C3CCCCC3)CC2)c1	7	.	-1	.	.	.
CCN1CCN(CCNC(=O)c2ccc(/C=C3/Sc4ccccc4N(Cc4cccc(Cl)c4)C3=O)cc2)CC1	-1	36*	-1	3	72*	58
CCc1nnc(NC(=O)CSc2ncnc3c2oc2ccccc23)s1	-42	-11	0	2	-2	73*
Nc1nc(N)c2c(ccc3c2ccn3Cc2cccc([N+](=O)[O-])c2)n1	.	.	5	.	.	.
CCCOc1ccc(Oc2nc(-c3ccncc3)nc3ccccc23)cc1	7	0	-1	0	-8	3
CCN(CC)c1ccc(NC(=O)CCCOc2cccc(C)c2)cc1	0	34*	0	-1	-6	7
Cc1nn(CCC(N)=O)c2nc(-c3cccs3)cc(C(F)(F)F)c12	3	-3	0	2	-7	-9
COc1cccc(N2CCN(c3ncnc4c3[nH]c3ccccc34)CC2C)c1 (centres undefined)	-14	2	.	7	-17	4
Cc1cc(SCC(=O)c2ccc(O)c(O)c2)n2nc(C)c(-c3ccccc3)c2n1	6	-6	-1	15*	-35	-3	p97 confirm=18*
CSc1nc(N(CCO)CCO)c2sc3nc(-c4ccco4)c4c(c3c2n1)CCC4	62*	9	0	20*	-14	10	p97 confirm=15
CCC(=O)NNc1nc2c(F)cc(F)cc2s1	8	1	0	16*	-3	0
O=C(O)Cc1c[nH]c2cccc(O)c12	?	19	0	17*	-6	64	p97 confirm=19*
Cc1csc(NC(=O)CSCC(=O)O)c1-c1nc2ccccc2s1	37	-2	-1	16*	-9	-5	p97 confirm=19*
O=C(O)Cc1cccc(=O)c(O)c1C(=O)O	.	.	0	.	.	.
CC1CCCC(NCC(O)COC(c2ccc(F)cc2)c2ccc(F)cc2)C1C (centres undefined)	1	6	1	15*	-6	52	p97 confirm=8
O=C(O)c1cc(-c2c[nH]c3ccccc23)nc2cc3ccccc3cc12	22	2	1	27*	-9	-7	p97 confirm=27*
O=c1[nH]c(=O)n(C2CCCO2)cc1F (centres undefined)	1	0	0	20*	-6	-1	p97 confirm=8
O=C(NNC(=O)C1CCN(Cc2ccc(Cl)c(Cl)c2)CC1)c1cccs1	10	-1	2	-1	-1	2
CCNc1nc(SCC(=O)Nc2ccc(Cl)c(Cl)c2)nc(N2CCOCC2)n1	-22	.	0	.	.	.
COc1ccc(C(c2c(C)[nH]n(-c3ccccc3)c2=O)c2c(C)[nH]n(-c3ccccc3)c2=O)cc1OC	87	-3	-1	30*	-7	2	p97 confirm=5
O=c1c2ccccc2sn1-c1cc(S(=O)(=O)N2CCOCC2)ccc1N1CCCC1	-2	56*	0	0	58*	-8
Cc1cccc(N(CC(N)=O)C2SC(=O)N(c3ccccc3)C2=O)c1 (centres undefined)	0	-17	-1	-5	-5	6
SMILES	SUMO HTRF inh	eIF4E 4G PPI	TbMetRS inhib	p97 ATPase inh	NCF1 inh	14-3-3 Bad inh	others
c1ccc(-c2cc(-c3ccc(N4CCOCC4)cc3)nc3ccccc23)cc1	24	15	-1	3	-14	3
CC(NC(=O)C1CCCN(S(=O)(=O)c2cnc[nH]2)C1)c1ccccc1 (centres undefined)	1	2	0	18*	-5	-3
CCOC(=O)/C=C(\C)Sc1cc(=O)oc2ccccc12	11	-2	0	-5	-4	12
COC(=O)c1c(NC(=O)/C=C/C(=O)O)sc(Cc2ccccc2)c1C	19	7	1	15*	-1	4	p97 confirm=23*
CC(=O)Oc1ccccc1C(=O)NC(C)CCc1ccccc1 (centres undefined)	8	.	-1	.	.	.
CN(C)CCn1ccc(O)c(Cc2ccc(Cl)cc2)c1=O	8	.	-1	.	.	.
O=C(COc1ccc(C2SCCS2)cc1)NNC(=O)C(Cl)Cl	-3	-6	0	26*	-1	0	p97 confirm=9
CCn1c(=O)cc(OCC(=O)NCCCN2CC(C)CC(C)C2)c2ccccc21 (centres undefined)	9	-12	0	4	68*	-17
CCC(=Nc1ccc(N)cc1)C1=C(O)C(C(=O)OC)C(C)(C)CC1=O (centres undefined)	36	-16	1	15*	-171	0	p97 confirm=4
Cc1ccc(NC(=O)CCCN2C(=O)/C(=C/C=C/c3ccccc3)SC2=S)cc1	21	0	-1	8	-31	4
CCOC(=O)c1ccc2nc(C(F)(F)F)[nH]c(=O)c2c1	14	-4	0	2	-8	77*
COc1ccc(/C(N)=C/C(=O)C(C)(C)C)cc1	23	3	-1	34*	-2	-14	p97 confirm=-2
CCc1cc(=O)oc2cc3occ(-c4ccc(OC)c(F)c4)c3cc12	4	19	0	-1	47*	94*
CC(C)C[C@@H](COCc1cccc(Cl)c1)N1CCN(C(=O)c2ccc(C(F)(F)F)cc2)CCC1=O	.	.	-1	.	.	.
COCCn1c(CN2CCN(C)CC2)nc2c1c(=O)n(C)c(=O)n2C	4	-2	0	-3	-2	-2
O=C(NCc1ccccn1)c1ccc(CNS(=O)(=O)c2ccc(F)cc2)cc1	7	-2	0	4	-18	8
CCCCC(=Nc1ccc(N)cc1)C1=C(O)C(C(=O)OC)C(C)(C)CC1=O (centres undefined)	36	1	0	18*	14	-1	p97 confirm=9
Cc1ccc(C(=O)NCCN2C3=NC[C@@H](Cc4ccccc4)N3C[C@H]2Cc2ccc(O)cc2)cc1Br	5	-2	0	20*	-9	3	p97 confirm=12
Cc1ccc(S(=O)(=O)N2[C@@H](CCO)OC[C@H]2C(C)C)cc1	.	.	0	.	.	.
Cc1ccc(/C=C/C2=Cc3c(sc(NC(=O)CSc4n[nH]c(N)n4)c3C#N)C(C)(C)C2)o1	70*	0	.	19*	-32	2	p97 confirm=22*
CC(C)(C)OC(=O)N1CCC[C@H]1C(=O)N1CCC[C@H]1C(=O)NCc1ccc(F)cc1F	.	.	0	.	.	.
